Measurements as given in ChEMBL document CHEMBL1124337, “Structure-activity relationships in prazosin-related compounds. Effect of replacing a piperazine ring with an alkanediamine moiety on alpha 1-adrenoreceptor blocking activity” (J Med Chem, 1989).

Legend:
[1] = target: T1, Adrenergic receptor alpha-1 (Rattus norvegicus, UniProt P15823+P23944+P43140); assay: Antagonist activity for Alpha-1 adrenergic receptor against norepinephrine in rat vas deferences; format: functional
T1 sequence (P15823 whole entry): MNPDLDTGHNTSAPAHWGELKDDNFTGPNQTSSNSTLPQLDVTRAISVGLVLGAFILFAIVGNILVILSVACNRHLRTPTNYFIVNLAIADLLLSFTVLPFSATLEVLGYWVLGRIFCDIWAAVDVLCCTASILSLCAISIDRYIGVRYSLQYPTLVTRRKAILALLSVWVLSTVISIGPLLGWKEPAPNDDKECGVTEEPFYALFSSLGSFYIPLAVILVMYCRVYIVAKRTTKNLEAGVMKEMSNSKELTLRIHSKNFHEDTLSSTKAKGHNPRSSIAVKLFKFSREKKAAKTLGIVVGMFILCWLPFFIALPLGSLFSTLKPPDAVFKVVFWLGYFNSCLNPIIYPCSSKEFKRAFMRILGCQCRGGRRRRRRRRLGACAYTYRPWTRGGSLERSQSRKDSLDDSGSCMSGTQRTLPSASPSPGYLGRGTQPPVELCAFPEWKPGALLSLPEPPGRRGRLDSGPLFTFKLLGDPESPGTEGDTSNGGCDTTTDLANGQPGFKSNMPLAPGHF
T1 sequence (P23944 whole entry): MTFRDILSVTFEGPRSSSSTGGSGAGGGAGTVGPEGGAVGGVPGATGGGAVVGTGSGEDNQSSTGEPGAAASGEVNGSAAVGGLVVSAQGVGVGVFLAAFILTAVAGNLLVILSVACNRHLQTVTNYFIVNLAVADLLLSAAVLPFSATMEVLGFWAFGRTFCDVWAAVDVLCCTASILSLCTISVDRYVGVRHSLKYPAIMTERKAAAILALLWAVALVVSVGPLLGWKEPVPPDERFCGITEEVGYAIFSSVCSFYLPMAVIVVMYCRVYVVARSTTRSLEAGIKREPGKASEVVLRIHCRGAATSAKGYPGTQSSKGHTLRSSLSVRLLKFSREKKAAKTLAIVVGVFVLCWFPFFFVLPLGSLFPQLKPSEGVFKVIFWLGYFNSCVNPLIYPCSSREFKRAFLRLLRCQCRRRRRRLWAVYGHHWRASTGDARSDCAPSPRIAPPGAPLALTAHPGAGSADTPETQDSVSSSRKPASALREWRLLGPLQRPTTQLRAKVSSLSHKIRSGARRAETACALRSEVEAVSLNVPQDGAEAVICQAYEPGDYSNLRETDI
T1 sequence (P43140 whole entry): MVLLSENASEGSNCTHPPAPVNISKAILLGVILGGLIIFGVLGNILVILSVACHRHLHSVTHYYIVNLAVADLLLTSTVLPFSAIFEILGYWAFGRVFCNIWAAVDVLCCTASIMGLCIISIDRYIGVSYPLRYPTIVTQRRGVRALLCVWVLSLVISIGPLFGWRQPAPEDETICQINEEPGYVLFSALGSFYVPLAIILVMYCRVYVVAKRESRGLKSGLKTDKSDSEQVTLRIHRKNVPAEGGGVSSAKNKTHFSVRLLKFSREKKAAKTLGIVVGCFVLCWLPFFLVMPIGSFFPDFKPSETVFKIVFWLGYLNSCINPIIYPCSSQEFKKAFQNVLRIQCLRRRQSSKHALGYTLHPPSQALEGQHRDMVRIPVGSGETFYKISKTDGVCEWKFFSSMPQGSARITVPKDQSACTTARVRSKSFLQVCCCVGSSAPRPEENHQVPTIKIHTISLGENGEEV

[2] = target: T2, Adrenergic receptor alpha-2 (Rattus norvegicus, UniProt P22086+P19328+P22909); assay: Antagonist activity for Alpha-2 adrenergic receptor against clonidine in rat vas deferences; format: functional
T2 sequence (P22086 whole entry): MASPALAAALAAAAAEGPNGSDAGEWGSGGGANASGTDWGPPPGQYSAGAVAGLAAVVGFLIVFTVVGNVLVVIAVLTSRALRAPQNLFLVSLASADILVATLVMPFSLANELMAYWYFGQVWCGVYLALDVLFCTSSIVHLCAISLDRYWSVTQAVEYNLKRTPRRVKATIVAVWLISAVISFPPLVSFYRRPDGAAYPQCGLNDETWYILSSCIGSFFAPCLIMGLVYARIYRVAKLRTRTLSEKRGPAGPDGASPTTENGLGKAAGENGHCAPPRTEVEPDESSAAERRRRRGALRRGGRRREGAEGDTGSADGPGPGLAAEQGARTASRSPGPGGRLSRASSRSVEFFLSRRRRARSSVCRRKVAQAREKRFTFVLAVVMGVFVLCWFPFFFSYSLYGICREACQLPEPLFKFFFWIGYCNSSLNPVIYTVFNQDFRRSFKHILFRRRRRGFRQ
T2 sequence (P19328 whole entry): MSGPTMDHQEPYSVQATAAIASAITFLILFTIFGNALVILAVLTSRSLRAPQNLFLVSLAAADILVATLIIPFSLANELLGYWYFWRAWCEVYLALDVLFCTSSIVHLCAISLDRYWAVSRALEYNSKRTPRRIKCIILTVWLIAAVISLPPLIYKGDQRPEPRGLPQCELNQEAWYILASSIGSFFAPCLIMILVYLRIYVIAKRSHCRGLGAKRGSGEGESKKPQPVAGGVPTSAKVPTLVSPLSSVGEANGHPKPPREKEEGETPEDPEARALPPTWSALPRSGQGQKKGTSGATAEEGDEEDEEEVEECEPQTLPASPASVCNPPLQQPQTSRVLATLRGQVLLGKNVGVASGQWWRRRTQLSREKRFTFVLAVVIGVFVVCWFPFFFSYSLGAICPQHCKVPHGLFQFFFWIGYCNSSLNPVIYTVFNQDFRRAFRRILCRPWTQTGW
T2 sequence (P22909 whole entry): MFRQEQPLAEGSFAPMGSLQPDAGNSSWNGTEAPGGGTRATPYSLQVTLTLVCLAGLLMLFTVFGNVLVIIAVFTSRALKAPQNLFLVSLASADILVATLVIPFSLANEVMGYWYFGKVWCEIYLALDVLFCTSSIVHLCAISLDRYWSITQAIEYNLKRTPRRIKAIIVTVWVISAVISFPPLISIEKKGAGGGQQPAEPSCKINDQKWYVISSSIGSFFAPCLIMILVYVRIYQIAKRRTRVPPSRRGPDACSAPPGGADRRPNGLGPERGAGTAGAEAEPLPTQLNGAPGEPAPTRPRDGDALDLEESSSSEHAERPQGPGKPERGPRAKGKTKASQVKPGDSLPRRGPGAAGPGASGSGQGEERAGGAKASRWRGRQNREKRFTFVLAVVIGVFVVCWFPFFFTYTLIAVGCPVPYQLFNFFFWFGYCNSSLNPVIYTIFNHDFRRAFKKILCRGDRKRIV

[3] = target: T2, Adrenergic receptor alpha-2; assay: Compound evaluated for antagonist activity to alpha-2 adrenergic receptor in a competitive assay against clonidine in rat vas deferences; format: functional
Summary of the method: (§1)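 Male albino rat (175–200 g) vas deferens in 20 mL Krebs baths containing propranolol 1 μM and cocaine 10 μM, loading tension 0.5–0.8 g. Field stimulation at 0.1 Hz, 3-ms pulses, fixed 10–35 V. After ≥1 h equilibration, a cumulative clonidine curve (twitch inhibition) was run, then 30 min antagonist and a second curve. Time-matched controls were run. pA2 came from Schild plots (slope constrained to −1), three antagonist concentrations ×5, or van Rossum for two concentrations.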

[4] = target: Adrenergic receptor alpha-1 (Rattus norvegicus) (UniProt P15823+P23944+P43140); assay: Selectivity ratio is the antilog of the difference between pA2 at alpha-1 and alpha-2 adrenergic receptors
Summary of the method: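 Ratio calculated as the antilog of the difference between the pA2 values from the norepinephrine (α1, epididymal vas deferens) and clonidine (α2, field-stimulated vas deferens) Schild analyses in rat tissue.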

[5] = target: T1, Adrenergic receptor alpha-1; assay: Compound evaluated for antagonist activity to alpha-1 adrenergic receptor in a competitive assay against norepinephrine in rat vas deferences; format: functional
Summary of the method: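 Epididymal portion (14 mm) of male albino rat (175–200 g) vas deferens in Krebs with propranolol 1 μM and cocaine 10 μM, tension 0.4 g, equilibrated ≥1 h. Cumulative norepinephrine contraction curves: the first was discarded and the second was the control. A third curve followed 30 min antagonist incubation. Responses were taken as % of control maximum, corrected by untreated time-controls. Dose ratios at EC50 (three concentrations ×5) gave Schild pA2 with slope constrained to −1.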

Rattus norvegicus = organism: Rattus norvegicus; assay: Compound was tested for its effect in reducing the mean blood pressure after 2 min in male wistar rats; format: functional
Summary of the method: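 Male Wistar rats (400–490 g) under equithesin (3 mL/kg, then 0.8 mL/kg ip, with supplements every 90–120 min). Dosing was a single pulse iv injection into the jugular vein of 100 μg/kg in 30 μL, flushed with 100 μL saline, after a vehicle-only control. Carotid mean arterial pressure was followed over time as % decrease, given as mean ± SE, with paired t test.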

[6] = target: T2, Adrenergic receptor alpha-2; assay: Compound evaluated for antagonist activity to Alpha-2 adrenergic receptor in a competitive assay against clonidine in rat vas deferences; format: functional; summary of the method: as §1

Row | pA2 [1] | pA2 [2] | Structure (SMILES) | also measured
1 | 7.22 | 4.78 | COc1cc2nc(NCCCCCCCCNC(=O)c3ccco3)nc(N)c2cc1OC | 
2 | 8.17 | 5.76 | COc1cc2nc(NCCCCCCN(C)C(=O)c3ccco3)nc(N)c2cc1OC | 
3 | 8.93 | 6.84 | COc1cc2nc(N(C)CCCCCCN(C)C(=O)c3ccco3)nc(N)c2cc1OC | Reduction (Rattus norvegicus): 57.5%
4 | 8.6 | 6.55 | COc1cc2nc(N(C)CCCCCCCN(C)C(=O)c3ccco3)nc(N)c2cc1OC | 
5 | 8.83 | 6.68 | COc1cc2nc(N(C)CCCCCN(C)C(=O)c3ccco3)nc(N)c2cc1OC | 
6 | 8.03 |  | COc1cc2nc(N(C)CCNC(=O)c3ccco3)nc(N)c2cc1OC | pA2 [6]: 5.2
7 | 7.54 | 5.04 | COc1cc2nc(NCCCCCCCNC(=O)c3ccco3)nc(N)c2cc1OC | 

More lines, now with the values behind:

Row | Structure (SMILES) | pA2 [1] | pA2 [2] | also measured
8 | COc1cc2nc(NCCNC(=O)c3ccco3)nc(N)c2cc1OC | 8.28 | 5.37 | 
9 | COc1cc2nc(N(C)CCCN(C)C(=O)c3ccco3)nc(N)c2cc1OC | 7.41 | 6.45 | 
10 | COc1cc2nc(NCCCCCCNC(=O)c3ccco3)nc(N)c2cc1OC |  |  | pA2 [3]: 4.51; Ratio [4]: 2340; pA2 [5]: 7.88
11 | COc1cc2nc(N3CCN(C(=O)c4ccco4)CC3)nc(N)c2cc1OC [PRAZOSIN] |  |  | Reduction (Rattus norvegicus): 38.5%
12 | COc1cc2nc(N(C)CCCCCCCCN(C)C(=O)c3ccco3)nc(N)c2cc1OC | 8.1 | 6.31 | 
13 | COc1cc2nc(NCCCCCNC(=O)c3ccco3)nc(N)c2cc1OC |  |  | pA2 [3]: 5.01; Ratio [4]: 513; pA2 [5]: 7.72
14 | COc1cc2nc(NCCCCNC(=O)c3ccco3)nc(N)c2cc1OC |  |  | pA2 [3]: 6.03; Ratio [4]: 170; pA2 [5]: 8.25
15 | COc1cc2nc(N(C)CCCCN(C)C(=O)c3ccco3)nc(N)c2cc1OC | 8.15 | 6.5 | 
16 | COc1cc2nc(N(C)CCCCCCNC(=O)c3ccco3)nc(N)c2cc1OC | 8.53 | 5.98 | 
17 | COc1cc2nc(NCCCNC(=O)c3ccco3)nc(N)c2cc1OC |  |  | pA2 [3]: 5.99; Ratio [4]: 105; pA2 [5]: 8.01
18 | COc1cc2nc(N(C)CCN(C)C(=O)c3ccco3)nc(N)c2cc1OC | 6.7 | 5.52 | 
